Here are results for two compounds from ChEMBL document CHEMBL4196102, “Yeast Chemogenomic Profiling Reveals Iron Chelation To Be the Principle Cell Inhibitory Mode of Action of Gossypol” (J Med Chem, 2018).

Calls of active or inactive are those of the source. The rule behind the calls is not given here.

Holding throughout (assay type): functional, organism-based
In test [1] the test system is Saccharomyces cerevisiae. The test can be described thus: Growth inhibition of Saccharomyces cerevisiae harboring PIB2 deletion mutant at 400 uM measured for 11 hrs by HIP assay. In a few lines: (§1)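 Pooled homozygous (HOP) or heterozygous (HIP) deletion collections were profiled at 400 µM in two independent experiments, with strain sensitivity read from barcode abundance. Hits were retested as individual log-phase strains in YPD with serial compound dilutions, start OD600 0.01 and 2% DMSO. OD600 was read at 11 h and fitted by logistic regression against HO/YDL227C as wild-type reference.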

Test [2] has as its system Saccharomyces cerevisiae. As to the kind of experiment: Growth inhibition of Saccharomyces cerevisiae harboring FET3 deletion mutant at 400 uM measured for 11 hrs by HOP assay. In a few lines: as §1
The test system of test [3] is Saccharomyces cerevisiae. The test can be described thus: Growth inhibition of Saccharomyces cerevisiae harboring GRX6 deletion mutant at 400 uM measured for 11 hrs by HOP assay. In a few lines:
as §1

Test [4] relates to Saccharomyces cerevisiae. The test can be described thus: Growth inhibition of Saccharomyces cerevisiae harboring GEF1 deletion mutant at 400 uM measured for 11 hrs by HOP assay. An outline of the steps:
as §1

The test system of test [5] is Saccharomyces cerevisiae. The test can be described thus: Growth inhibition of Saccharomyces cerevisiae harboring CCC2 deletion mutant at 400 uM measured for 11 hrs by HOP assay. In a few lines: as §1
Test [6] has as its system Saccharomyces cerevisiae. As to the kind of experiment: Growth inhibition of wild type Saccharomyces cerevisiae BY4743 at 500 uM measured for 15 hrs in presence of Fe2+.
For test [7], the system named is Saccharomyces cerevisiae. As to the kind of experiment: Growth inhibition of Saccharomyces cerevisiae harboring FTR1 deletion mutant at 400 uM measured for 11 hrs by HOP assay. In a few lines:
as §1

For test [8], the system named is Saccharomyces cerevisiae. As to the kind of experiment: Growth inhibition of wild type Saccharomyces cerevisiae BY4743 at 100 uM measured for 15 hrs in presence of Fe2+.

Turning to `Cc1cc2c(C(C)C)c(O)c(O)c(C=O)c2c(O)c1-c1c(C)cc2c(C(C)C)c(O)c(O)c(C=O)c2c1O`, the “growth inhibition (GI)” value in test [1] and in test [6] was “inactive” throughout. For the same compound, the “growth inhibition (GI)” value in test [2], in test [3], in test [4], in test [5] and in test [7] was “Active” throughout.
On to `O=C(O)c1ccc(-n2nc(-c3ccccc3O)nc2-c2ccccc2O)cc1`, for which, in test [2], the “growth inhibition (GI)” value was “Active”. The “growth inhibition (GI)” value in test [4] and in test [8] was “inactive” each time.
